Format in all cases: functional
Assay [1] relates to Oncopeltus fasciatus. The assay can be described thus: Insecticidal activity against third-instar nymph stage of Oncopeltus fasciatus assessed as nymph survival to reach adult instar stage at 20 to 500 ug/cm2 after 72 hr relative to control. An outline of the steps:
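Insects were colony-reared at 27 ± 1 °C, 50-60% RH and 16 h/8 h photoperiod. After 72 h of exposure, surviving nymphs were moved to a 500 cm3 glass flask and held under standard conditions to follow development to the adult stage. Acetone-treated controls were run in parallel.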

In assay [2] the test system is Ceratitis capitata. Kind of assay: Insecticidal activity against adult Ceratitis capitata assessed as eclosion rate at 10 ug/fly measured on 4 to 10 days relative to control.
Assay [3] concerns Ceratitis capitata. Kind of assay: Insecticidal activity against adult Ceratitis capitata assessed as mortality at 10 ug/fly measured every 24 hr for 10 days relative to control. An outline of the steps:
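Adults 2-3 days old (5 males, 5 females per group) were anaesthetised on ice and dosed topically on the ventral abdomen with 1 µL of acetone dilution. Controls received 1 µL of acetone. Flies were held at 27 ± 1 °C, 50-60% RH and 16 h/8 h light/dark, with diet and water ad libitum. Mortality was scored every 24 h for 10 days. The assay was run on six occasions.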

Assay [4] deals with Ceratitis capitata. Kind of assay: Insecticidal activity against adult Ceratitis capitata assessed as fecundity reduction at 10 ug/fly measured every 2 days for 10 days relative to control. Also noted: scale not given: the % may be the effect or the level left. Put shortly: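 Flies were anaesthetised on ice and dosed topically on the abdomen with 1 µL of acetone solution; controls received acetone alone. Eggs laid over 24 h were collected and counted every 2 days through the 10-day period. Female deaths were logged to give eggs/female/day, accumulated over 10 days. Six independent experiments, reported as means ± SE.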

Assay [5] has as its system Ceratitis capitata. Kind of assay: Insecticidal activity against adult Ceratitis capitata assessed as fertility reduction at 10 ug/fly measured on 6 to 10 days relative to control. Details: scale not given: the % may be the effect or the level left. An outline of the steps:
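Flies were dosed topically with 1 µL of acetone solution after ice anaesthesia; controls received acetone. On days 6 and 10 after treatment, 30 eggs per experiment were picked at random and placed on plates coated with 0.03% agar. Plates were kept at 27 ± 2 °C, 50-60% RH and 16 h/8 h light/dark, and emerged larvae were counted 5 days after collection.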

Assay [6] has as its system Oncopeltus fasciatus. Kind of assay: Insecticidal activity against third-instar nymph stage of Oncopeltus fasciatus assessed as mortality at 20 ug/cm2 after 72 hr relative to control. Put shortly:
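Nymphs were reared on sunflower seeds at 27 ± 1 °C, 50-60% RH and 16 h/8 h light/dark. Acute toxicity was scored as dead insects after 72 h of exposure. Controls received the same amount of acetone. Run in triplicate; values are means ± SE with significance at […].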

In general, mortality refers to the share of the test organisms that died. In the case of `C=C(C)[C@H]1O[C@H]2CC[C@@]3(C)[C@@](O)(CC[C@H]4[C@@H]5OC(C)(C)[C@H]6C[C@@H]7C(=C)Cc8c(Cl)cc9[nH]c(c5c9c8[C@@]76O)[C@@]43C)[C@@]23O[C@H]3[C@H]1O` [PENITREM A], the Survival with Oncopeltus fasciatus [1] is 0%. For the same molecule, the Activity with Ceratitis capitata [2] is 0%; with Ceratitis capitata [4], 78.4%; in the assay on Ceratitis capitata [5], 100%. Further, the mortality with Ceratitis capitata [3] is recorded as 59.7%. Also, the mortality at 20 µg/cm2 in the assay with Oncopeltus fasciatus [6] amounted to 31.1%.
Regarding `C=C1Cc2ccc3[nH]c4c5c3c2[C@H]2[C@@H]1C[C@@H]2C(C)(C)O[C@H]5[C@@H]1CC[C@@]2(O)[C@@]35O[C@@H]3[C@@H](O)[C@@H](C(=C)C)O[C@H]5CC[C@]2(C)[C@@]41C` [PENITREM B], in the assay with Oncopeltus fasciatus [1], the Survival is recorded as 14.3%. The Activity in the assay with Ceratitis capitata [2] was found to be 0%; with Ceratitis capitata [4], 88%; with Ceratitis capitata [5], 100%. The mortality in the assay with Ceratitis capitata [3] is on record as 50%. Also, the mortality at 20 µg/cm2 in the assay on Oncopeltus fasciatus [6] turned out to be 6.6%.
With `C=C1Cc2c(Cl)cc3[nH]c4c5c3c2[C@H]2[C@@H]1C[C@@H]2C(C)(C)O[C@H]5[C@@H]1CC[C@@]2(O)C3=C[C@@H](O)[C@@H](C(=C)C)O[C@H]3CC[C@]2(C)[C@@]41C` [PENITREM C], in the assay with Oncopeltus fasciatus [1], the Survival was found to be 29.5%. Moreover, the Activity amounted to 0% in the assay on Ceratitis capitata [2], 94.9% with Ceratitis capitata [4] and 100% in the assay on Ceratitis capitata [5]. Moreover, in the assay on Ceratitis capitata [3], the mortality was found to be 73.3%. Besides, the mortality at 20 µg/cm2 with Oncopeltus fasciatus [6] was found to be 24.4%.
Turning to `C=C1Cc2ccc3[nH]c4c5c3c2[C@H]2[C@@H]1C[C@H]2C(C)(C)O[C@H]5[C@@H]1CC[C@@]2(O)C3=C[C@@H](O)[C@@H](C(=C)C)O[C@H]3CC[C@]2(C)[C@@]41C` [PENITREM D], in the assay on Oncopeltus fasciatus [1], the Survival amounted to 58.3%. Besides, the Activity in the assay on Ceratitis capitata [2] is listed as 42.8%; in the assay on Ceratitis capitata [4] it was 77.1%; in the assay with Ceratitis capitata [5], 52.5%. In addition, in the assay on Ceratitis capitata [3], the mortality was found to be 41.7%. For the same molecule, the mortality at 20 µg/cm2 with Oncopeltus fasciatus [6] is 11.1%.
Turning to `C=C1Cc2c(Cl)cc3[nH]c4c5c3c2[C@H]2[C@@H]1C[C@@H]2C(C)(C)O[C@H]5[C@@H]1CC[C@@]2(O)[C@@]35O[C@@H]3[C@@H](O)[C@@H](C(=C)C)O[C@H]5CC[C@]2(C)[C@@]41C` [PENITREM F], the Survival in the assay with Oncopeltus fasciatus [1] is 9.5%. Also, the Activity in the assay with Ceratitis capitata [2] was 0%; in the assay on Ceratitis capitata [4] it was 100%; in the assay on Ceratitis capitata [5] it was 100%. For the same molecule, the mortality with Ceratitis capitata [3] stood at 66.6%. Further, the mortality at 20 µg/cm2 in the assay with Oncopeltus fasciatus [6] was found to be 20.3%.
`C=C1Cc2ccc3[nH]c4c5c3c2[C@H]2[C@@H]1C[C@H]2C(C)(C)O[C@H]5[C@]1(O)CC[C@@]2(O)C3=C[C@@H](O)[C@@H](C(=C)C)O[C@H]3CC[C@]2(C)[C@@]41C` [PENITREM G]: in the assay with Oncopeltus fasciatus [1], the Survival was found to be 100%. For the same molecule, the Activity with Ceratitis capitata [2] turned out to be 88.5%; with Ceratitis capitata [4], 7.2%; in the assay with Ceratitis capitata [5], 3.8%. Further, in the assay on Ceratitis capitata [3], the mortality worked out at 0%. Also, in the assay with Oncopeltus fasciatus [6], the mortality at 20 µg/cm2 is 0%.

The values above are taken from ChEMBL document CHEMBL3046222, “Insecticidal activity of penitrems, including penitrem G, a new member of the family isolated from Penicillium crustosum” (2003).
